Source: article PMC6474797 (ACS chemical biology, 2019)

Assays:
[1] = with PLAC–PEG polymer, compared with PPD colloids; cited from earlier work
[2] = Critical aggregation concentration; format: physicochemical
Procedure, shortened: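 Colloids were formulated in PBS with 0.01% UP80 and 10 μM of a cholesteryl BODIPY FRET pair (FL C12 donor, 542/563 C11 acceptor; 0.875:0.125) added to the drug stock. They were diluted 10-fold into PBS or serum media and read by fluorescence (excitation 490 nm, acceptor emission 575 nm). Dye-free comparison was by DLS scattering intensity (830 nm laser, 158° detector).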

## CC(=O)O[C@@]12CO[C@@H]1C[C@H](O)[C@@]1(C)C(=O)[C@H](O)C3=C(C)[C@@H](OC(=O)[C@H](O)[C@@H](NC(=O)OC(C)(C)C)c4ccccc4)C[C@@](O)([C@@H](OC(=O)c4ccccc4)[C@H]21)C3(C)C [docetaxel]
[1]
  drug loading: significantly lower drug loading

## C[C@]12CC[C@@H]3c4ccc(O)cc4C[C@@H](CCCCCCCCC[S+]([O-])CCCC(F)(F)C(F)(F)F)[C@H]3[C@@H]1CC[C@@H]2O (stereo partly shown) [fulvestrant]
[2]; PBS, fluorescence versus light scattering methods
  measured CAC with or without BODIPY dyes: no difference
[2]; protein-free media, light scattering (Figure S3)
  critical aggregation concentration (CAC): low micromolar
[2]; serum-containing media, colloids with 10 μM BODIPY FRET pair, 0.01% UP80, diluted 10-fold, fluorescence intensity
  critical aggregation concentration (CAC): increased with serum content
